Test results published in ChEMBL document CHEMBL1126768, “A mechanism-based inactivation study of neutral endopeptidase 24.11” (J Med Chem, 1993).

Assays:
[1] = molecular target: Angiotensin-converting enzyme (Homo sapiens) (UniProt P12821); test: Partition ratio expressed as ratio of catalytic constant to that of inactivation constant for angiotensin converting enzyme (ACE)
[2] = molecular target: Neprilysin (Homo sapiens) (UniProt P08473); test: Inactivation constant for Neutral endopeptidase (NEP)
How it was run: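 Recombinant human NEP from CHO cells (>99% pure), 0.5 μM in 50 mM HEPES pH 7.4 with 10% p-dioxane, incubated at 25 °C with inactivator at 0.5–7.5 μM final. Aliquots diluted 1:100 into DAGNPG assay solution (50 mM Tris pH 7.4, 37 °C), fluorescence read at ex 342/em 562 nm. Pseudo-first-order kobs plotted double-reciprocally against inactivator concentration to give kinact and Km.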

[3] = molecular target: T1, Angiotensin-converting enzyme (Rattus norvegicus) (UniProt P47820); test: Inactivation constant for angiotensin converting enzyme (ACE)
T1 sequence (whole entry): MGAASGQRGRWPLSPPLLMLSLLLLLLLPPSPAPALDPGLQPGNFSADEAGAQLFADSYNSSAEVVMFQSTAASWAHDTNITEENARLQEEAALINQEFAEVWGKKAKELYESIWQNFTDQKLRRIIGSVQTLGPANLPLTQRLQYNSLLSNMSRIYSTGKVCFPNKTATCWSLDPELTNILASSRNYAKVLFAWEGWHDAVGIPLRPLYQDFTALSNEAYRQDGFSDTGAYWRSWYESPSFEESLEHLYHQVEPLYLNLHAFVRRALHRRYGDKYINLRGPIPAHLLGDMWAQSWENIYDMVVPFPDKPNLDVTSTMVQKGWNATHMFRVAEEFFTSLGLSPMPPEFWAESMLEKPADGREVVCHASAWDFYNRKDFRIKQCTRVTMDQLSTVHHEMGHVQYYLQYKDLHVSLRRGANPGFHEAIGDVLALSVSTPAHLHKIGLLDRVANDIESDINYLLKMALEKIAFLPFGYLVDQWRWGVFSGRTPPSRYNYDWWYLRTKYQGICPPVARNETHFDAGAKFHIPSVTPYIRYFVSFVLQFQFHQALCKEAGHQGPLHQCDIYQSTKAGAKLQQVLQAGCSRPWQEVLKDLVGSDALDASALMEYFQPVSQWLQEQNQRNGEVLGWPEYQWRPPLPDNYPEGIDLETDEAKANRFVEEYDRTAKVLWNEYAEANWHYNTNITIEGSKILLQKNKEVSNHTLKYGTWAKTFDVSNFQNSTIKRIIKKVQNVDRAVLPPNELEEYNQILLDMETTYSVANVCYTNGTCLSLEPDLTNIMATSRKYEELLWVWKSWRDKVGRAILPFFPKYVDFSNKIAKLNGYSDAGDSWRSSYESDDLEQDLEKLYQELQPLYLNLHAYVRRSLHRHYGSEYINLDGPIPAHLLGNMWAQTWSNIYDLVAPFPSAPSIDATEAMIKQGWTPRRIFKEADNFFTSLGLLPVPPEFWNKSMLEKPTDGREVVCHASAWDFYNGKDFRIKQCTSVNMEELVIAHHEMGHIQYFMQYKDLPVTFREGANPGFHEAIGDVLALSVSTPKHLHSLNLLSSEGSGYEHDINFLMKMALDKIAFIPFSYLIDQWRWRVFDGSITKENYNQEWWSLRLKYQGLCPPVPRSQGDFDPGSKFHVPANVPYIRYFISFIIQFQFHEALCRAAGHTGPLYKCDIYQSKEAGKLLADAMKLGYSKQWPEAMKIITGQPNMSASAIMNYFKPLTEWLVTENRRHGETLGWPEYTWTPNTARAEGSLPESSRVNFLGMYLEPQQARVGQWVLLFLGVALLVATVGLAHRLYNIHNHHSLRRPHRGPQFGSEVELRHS

[4] = Partition ratio expressed as ratio of catalytic constant to that of inactivation constant for (NEP)
How it was run: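 Partition ratio was found by titration. NEP at 0.5 μM in 50 mM HEPES pH 7.4 was mixed with inactivator at inactivator/NEP molar ratios from 1 up to 2600 or 6000, then stirred gently at 4 °C for 16 h. Aliquots were diluted 1:100 into DAGNPG assay solution and residual activity was measured fluorometrically. Controls lacked inactivator.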

[5] = molecular target: Neprilysin (Homo sapiens) (UniProt P08473)

Neprilysin (Homo sapiens), sequence (P08473 whole entry): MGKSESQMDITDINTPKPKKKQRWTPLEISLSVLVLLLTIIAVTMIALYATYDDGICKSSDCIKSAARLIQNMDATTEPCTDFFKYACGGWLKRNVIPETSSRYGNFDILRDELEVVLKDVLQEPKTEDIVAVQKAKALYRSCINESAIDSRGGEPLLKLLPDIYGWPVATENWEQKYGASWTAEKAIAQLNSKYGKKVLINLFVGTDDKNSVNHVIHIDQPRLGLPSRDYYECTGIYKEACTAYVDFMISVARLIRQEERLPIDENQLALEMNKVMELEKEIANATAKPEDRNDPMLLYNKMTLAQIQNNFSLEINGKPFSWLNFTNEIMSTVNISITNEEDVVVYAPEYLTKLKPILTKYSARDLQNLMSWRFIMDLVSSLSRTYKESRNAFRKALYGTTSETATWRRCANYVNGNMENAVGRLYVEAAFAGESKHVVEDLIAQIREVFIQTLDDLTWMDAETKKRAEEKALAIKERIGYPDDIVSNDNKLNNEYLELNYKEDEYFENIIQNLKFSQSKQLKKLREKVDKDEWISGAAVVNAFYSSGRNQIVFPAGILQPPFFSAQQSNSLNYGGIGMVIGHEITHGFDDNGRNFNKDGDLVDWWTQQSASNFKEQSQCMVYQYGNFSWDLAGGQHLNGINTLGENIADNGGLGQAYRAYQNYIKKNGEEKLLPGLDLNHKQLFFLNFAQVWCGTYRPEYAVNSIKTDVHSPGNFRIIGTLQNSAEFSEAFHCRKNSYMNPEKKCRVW
Angiotensin-converting enzyme (Homo sapiens), sequence (P12821 whole entry): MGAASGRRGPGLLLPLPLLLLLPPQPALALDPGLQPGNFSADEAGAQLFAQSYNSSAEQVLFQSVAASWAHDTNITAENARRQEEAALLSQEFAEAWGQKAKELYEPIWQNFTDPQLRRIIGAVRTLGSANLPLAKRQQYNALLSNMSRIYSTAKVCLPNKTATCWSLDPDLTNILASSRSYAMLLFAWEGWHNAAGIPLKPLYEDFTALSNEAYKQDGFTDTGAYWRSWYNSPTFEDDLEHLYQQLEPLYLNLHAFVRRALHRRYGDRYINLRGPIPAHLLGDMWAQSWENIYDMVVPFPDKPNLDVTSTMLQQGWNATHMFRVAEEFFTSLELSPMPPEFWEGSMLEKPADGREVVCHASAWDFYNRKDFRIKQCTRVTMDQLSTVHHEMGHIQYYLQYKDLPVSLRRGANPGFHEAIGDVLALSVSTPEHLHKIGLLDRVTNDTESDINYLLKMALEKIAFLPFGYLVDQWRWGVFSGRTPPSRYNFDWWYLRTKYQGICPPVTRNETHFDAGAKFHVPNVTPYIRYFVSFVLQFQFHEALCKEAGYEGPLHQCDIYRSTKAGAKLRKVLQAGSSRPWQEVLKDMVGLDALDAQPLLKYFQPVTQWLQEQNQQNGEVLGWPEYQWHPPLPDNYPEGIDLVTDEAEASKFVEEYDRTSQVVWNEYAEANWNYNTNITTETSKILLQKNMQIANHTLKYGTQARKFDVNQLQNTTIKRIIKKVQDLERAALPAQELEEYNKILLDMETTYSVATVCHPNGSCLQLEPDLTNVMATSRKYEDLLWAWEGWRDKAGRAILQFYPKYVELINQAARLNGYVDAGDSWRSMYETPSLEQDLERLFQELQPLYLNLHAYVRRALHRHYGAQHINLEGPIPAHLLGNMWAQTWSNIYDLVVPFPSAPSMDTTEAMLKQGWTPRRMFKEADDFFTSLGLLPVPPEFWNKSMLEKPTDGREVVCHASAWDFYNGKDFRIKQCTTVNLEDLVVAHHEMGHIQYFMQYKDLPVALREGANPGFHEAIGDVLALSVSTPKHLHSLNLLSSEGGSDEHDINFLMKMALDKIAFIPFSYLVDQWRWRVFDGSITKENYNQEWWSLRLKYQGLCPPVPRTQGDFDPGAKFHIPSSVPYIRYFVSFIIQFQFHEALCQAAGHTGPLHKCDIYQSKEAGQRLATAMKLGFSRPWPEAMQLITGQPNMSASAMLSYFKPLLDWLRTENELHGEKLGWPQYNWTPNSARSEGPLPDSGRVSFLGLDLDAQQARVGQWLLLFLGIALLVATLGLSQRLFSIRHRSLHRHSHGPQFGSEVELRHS

| K cat/Kinact [1] | kinact [2] [min⁻¹] | kinact [3] [min⁻¹] | K cat/Kinact [4] | kinact [5] [min⁻¹] | Structure (SMILES) |
| --- | --- | --- | --- | --- | --- |
| 8300 | 0.022 | 0.08 | 4700 |  | N#CCC(=O)NC(Cc1ccccc1)C(=O)NC(Cc1ccccc1)C(=O)O (stereo unspecified) |
|  |  |  | 1340 | 0.071 | N#CCC(=O)CC(Cc1ccccc1)C(=O)NC(Cc1ccccc1)C(=O)O (stereo unspecified) |
